Experimental data published in ChEMBL document CHEMBL1649299, “Eradication of intracellular Salmonella enterica serovar Typhimurium with a small-molecule, host cell-directed agent” (Antimicrob Agents Chemother, 2009).
Calls of active or inactive are those of the source.

Legend:
Salmonella typhimurium [1] = test: Antimicrobial activity against Salmonella enterica serovar Typhimurium ATCC 14028 infected in mouse RAW264.7 cells assessed as reduction of bacterial survival at 1 uM after 2 hrs relative to control; type: functional, Salmonella enterica subsp. enterica serovar Typhimurium
In short: (§1)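 RAW264.7 cells were seeded at 5.0 × 10^5 cells/well for 12–16 h. Log-phase bacteria (1:33 subculture, 3 h in LB, 37°C) were added at MOI 25 for 30 min. Extracellular bacteria were killed with 100 μg/ml gentamicin for 1 h, then washed off. Cells were treated in medium with 10% FBS and 10 μg/ml gentamicin (DMSO 0.1% final) and lysed with 0.1% Triton X-100. CFU were counted on LB agar after 16 h at 37°C.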

Salmonella typhimurium [2] = test: Antimicrobial activity against Salmonella enterica serovar Typhimurium ATCC 14028 infected in mouse RAW264.7 cells assessed as reduction in bacterial load at 1 uM after 8 hrs by immunofluorescent staining; type: functional, Salmonella enterica subsp. enterica serovar Typhimurium; parameters: scale not given: the % may be the effect or the level left
In short: (§2)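 RAW264.7 cells were fixed in 4% formaldehyde for 20 min at 25°C, permeabilized with 0.5% Triton X-100, and blocked overnight in 3% BSA. Staining used primary antibody (anti-LC3 for autophagosomes) for 1 h, then fluorescent secondary antibody for 1 h, with DAPI for nuclei. Slides were read by wide-field or confocal microscopy. For colocalization, only bacteria in direct contact with autophagosomes in 3-D confocal images were scored. Giant puncta were defined as ≥1 μm.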

Salmonella typhimurium [3] = test: Antimicrobial activity against Salmonella enterica serovar Typhimurium ATCC 14028 infected in mouse RAW264.7 cells assessed as inhibition of intracellular bacterial growth at 1 uM after 4 hrs; type: functional, organism-based, Salmonella enterica subsp. enterica serovar Typhimurium; in short: as §1
Salmonella typhimurium [4] = test: Antimicrobial activity against Salmonella enterica serovar Typhimurium ATCC 14028 infected in mouse RAW264.7 cells assessed as inhibition of intracellular bacterial growth at 1 uM after 8 hrs; type: functional, Salmonella enterica subsp. enterica serovar Typhimurium; parameters: scale not given: the % may be the effect or the level left; in short: as §1
Salmonella typhimurium [5] = test: Antimicrobial activity against Salmonella enterica serovar Typhimurium ATCC 14028 infected in mouse RAW264.7 cells assessed as inhibition of intracellular bacterial growth after 8 hrs; type: functional, organism-based, Salmonella enterica subsp. enterica serovar Typhimurium; conditions: ATCC 14028, RAW264.7, 8 h; in short: as §1
RAW264.7 [6] = test: Cytotoxicity against Salmonella enterica serovar Typhimurium ATCC 14028 infected in mouse RAW264.7 cells assessed as cell viability at 1 uM after 24 hrs by MTT assay; type: cell-based; conditions: raw264.7, 24 h
Salmonella typhimurium [7] = test: Antimicrobial activity against Salmonella enterica serovar Typhimurium ATCC 14028 infected in mouse J774.1 cells; type: functional, organism-based; conditions: Salmonella enterica subsp. enterica serovar Typhimurium
In short: (§3)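 Macrophages were seeded at 5.0 × 10^5 cells/well for 12–16 h; THP-1 cells were first differentiated with 20 nM TPA for 48 h. Bacteria were subcultured 3 h in LB and added at MOI 25 for 30 min. Cells then received 100 μg/ml gentamicin for 1 h and were washed. Treatment was in medium with 10% FBS and 10 μg/ml gentamicin. Survivors were released with 0.1% Triton X-100 and counted as CFU on LB agar after 16 h at 37°C.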

Salmonella typhimurium [8] = test: Antimicrobial activity against Salmonella enterica serovar Typhimurium ATCC 14028 infected in human TPA-differentiated THP1 cells; type: functional, organism-based; conditions: Salmonella enterica subsp. enterica serovar Typhimurium, THP-1; in short: as §3
Salmonella typhimurium [9] = test: Antimicrobial activity against Salmonella enterica serovar Typhimurium ATCC 14028 at 1 to 5 uM after 480 mins; type: functional, organism-based; conditions: Salmonella enterica subsp. enterica serovar Typhimurium
Salmonella typhimurium [10] = test: Antimicrobial activity against Salmonella enterica serovar Typhimurium ATCC 14028 infected in mouse RAW264.7 cells assessed as reduction of bacterial count at 1 uM pretreated 30 mins before infection measured after 1 hr; type: functional, organism-based; conditions: Salmonella enterica subsp. enterica serovar Typhimurium
In short: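 Bacteria were pre-exposed to vehicle (DMSO) or 1 μM drug in culture medium for 30 min. They were then used to infect RAW264.7 cells at MOI 25 for 30 min, followed by 100 μg/ml gentamicin for 1 h and PBS washes. Intracellular bacteria were counted as CFU 1 h later after Triton X-100 lysis.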

Salmonella typhimurium [11] = test: Antimicrobial activity against Salmonella enterica serovar Typhimurium ATCC 14028 infected in mouse RAW264.7 cells assessed as inhibition of intracellular bacterial growth at 1 uM after 4 hrs in presence of vacuolar ATPase inhibitor bafilomycin A1; type: functional, organism-based; conditions: Salmonella enterica subsp. enterica serovar Typhimurium; in short: as §3
Salmonella typhimurium [12] = test: Antimicrobial activity against Salmonella enterica serovar Typhimurium ATCC 14028 infected in mouse RAW264.7 cells assessed as inhibition of intracellular bacterial growth at 1 uM after 8 to 24 hrs in presence of gentamicin; type: functional, organism-based; conditions: Salmonella enterica subsp. enterica serovar Typhimurium; in short: as §3
Salmonella typhimurium [13] = test: Antimicrobial activity against Salmonella enterica serovar Typhimurium ATCC 14028 infected in mouse RAW264.7 cells transfected with shRNA assessed as reduction of Beclin-1 expression at 1 uM after 2 hrs by immunoblotting relative to control; type: functional, Salmonella enterica subsp. enterica serovar Typhimurium; parameters: scale not given: the % may be the effect or the level left
In short: (§4)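 Beclin-1 or Atg7 shRNA plasmids, with GFP shRNA as control, were nucleofected into RAW264.7 cells (2 × 10^6 cells, 2 μg DNA). Stable clones were selected with 2 μg/ml puromycin and kept in 1 μg/ml. Knockdown was measured by immunoblotting.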

Salmonella typhimurium [14] = test: Antimicrobial activity against Salmonella enterica serovar Typhimurium ATCC 14028 infected in mouse RAW264.7 cells transfected with shRNA assessed as reduction of Atg7 expression at 1 uM after 2 hrs by immunoblotting relative to control; type: functional, Salmonella enterica subsp. enterica serovar Typhimurium; parameters: scale not given: the % may be the effect or the level left; in short: as §4
[15] = target: RAC-alpha serine/threonine-protein kinase (Mus musculus) (UniProt P31750); test: Inhibition of Akt phosphorylation in mouse RAW264.7 cells infected with Salmonella enterica serovar Typhimurium ATCC 14028 assessed as decrease of p-473Ser-Akt level after 8 hrs by Western blotting; type: cell-based
In short: (§5)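 Infected RAW264.7 cells were treated for 8 h and then lysed in M-PER on ice. Lysates (25 μg/lane) were run on SDS gels and transferred to nitrocellulose. Membranes were blocked with 3% skim milk in TBS, incubated with primary antibody for 12 h at 4°C and then HRP secondary, and detected by enhanced chemiluminescence.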

[16] = target: RAC-alpha serine/threonine-protein kinase (Mus musculus) (UniProt P31750); test: Inhibition of Akt phosphorylation in mouse RAW264.7 cells infected with Salmonella enterica serovar Typhimurium ATCC 14028 assessed as decrease of p-308Thr-Akt level after 8 hrs by Western blotting; type: cell-based; in short: as §5
[17] = target: RAC-alpha serine/threonine-protein kinase (Mus musculus) (UniProt P31750); test: Inhibition of Akt phosphorylation in mouse RAW264.7 cells infected with Salmonella enterica serovar Typhimurium ATCC 14028 assessed as decrease of phosphorylated GSK3-beta level at 1 uM after 8 hrs by Western blotting; type: cell-based; in short: as §5
Salmonella typhimurium [18] = test: Antimicrobial activity against Salmonella enterica serovar Typhimurium ATCC 14028 infected in mouse RAW264.7 cells transfected with HA-tagged CA-Akt1 assessed as inhibition of intracellular bacterial survival at 1 uM after 2 hrs; type: functional, organism-based; conditions: Salmonella enterica subsp. enterica serovar Typhimurium; in short: as §3
Salmonella typhimurium [19] = test: Antimicrobial activity against Salmonella enterica serovar Typhimurium ATCC 14028 infected in mouse RAW264.7 cells transfected with HA-tagged CA-Akt1 assessed as inhibition of intracellular bacterial survival at 1 uM after 8 hrs; type: functional, organism-based; conditions: Salmonella enterica subsp. enterica serovar Typhimurium; in short: as §3
Salmonella typhimurium [20] = test: Antimicrobial activity against Salmonella enterica serovar Typhimurium ATCC 14028 infected in BALB/c mouse assessed as reduction of liver bacterial load at 2.5 mg/kg, administered intragastrically after 24 hrs of post infection qd for 4 days measured on day 5 relative to control; type: functional, Salmonella enterica subsp. enterica serovar Typhimurium; parameters: scale not given: the % may be the effect or the level left; conditions: route intragastric
In short: (§6)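 Female BALB/c mice, 8–10 weeks old, were infected by intragastric gavage with an overnight culture at 10^5 organisms in 0.1 ml PBS (50% lethal dose). Starting 24 h post-infection, drug in 0.5% methylcellulose–0.1% Tween 80 in water was given by gavage once daily for 4 days at 1, 2.5 or 5 mg/kg, 7–9 mice per group. On day 5 post-infection, liver and spleen were homogenized in 10 ml cold PBS and plated on LB agar to count CFU.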

Salmonella typhimurium [21] = test: Antimicrobial activity against Salmonella enterica serovar Typhimurium ATCC 14028 infected in BALB/c mouse assessed as reduction of liver bacterial load at 5 mg/kg, administered intragastrically after 24 hrs of post infection qd for 4 days measured on day 5 relative to control; type: functional, Salmonella enterica subsp. enterica serovar Typhimurium; parameters: scale not given: the % may be the effect or the level left; conditions: route intragastric; in short: as §6
Salmonella typhimurium [22] = test: Antimicrobial activity against Salmonella enterica serovar Typhimurium ATCC 14028 infected in BALB/c mouse assessed as reduction of spleen bacterial load at 2.5 mg/kg, administered intragastrically after 24 hrs of post infection qd for 4 days measured on day 5 relative to control; type: functional, Salmonella enterica subsp. enterica serovar Typhimurium; parameters: scale not given: the % may be the effect or the level left; conditions: route intragastric; in short: as §6
Salmonella typhimurium [23] = test: Antimicrobial activity against Salmonella enterica serovar Typhimurium ATCC 14028 infected in BALB/c mouse assessed as reduction of spleen bacterial load at 5 mg/kg, administered intragastrically after 24 hrs of post infection qd for 4 days measured on day 5 relative to control; type: functional, Salmonella enterica subsp. enterica serovar Typhimurium; parameters: scale not given: the % may be the effect or the level left; conditions: route intragastric; in short: as §6
RAW264.7 [24] = test: Induction of autophagy in mouse RAW264.7 cells assessed as increase of LC3 punctum formation at 1 uM by immunofluorescence microscopic analysis; type: functional, cell-based; in short: as §2
RAW264.7 [25] = test: Induction of autophagy in mouse RAW264.7 cells assessed as LC3-positive puncta with diameter greater than 1 uM in cytoplasm at 1 uM by immunofluorescence microscopic analysis; type: functional, cell-based; in short: as §2
RAW264.7 [26] = test: Cytotoxicity against mouse RAW264.7 cells assessed as cell viability at 1 uM after 24 hrs by MTT assay; type: cell-based; conditions: raw264.7, 24 h
RAW264.7 [27] = test: Cytotoxicity against mouse RAW264.7 cells assessed as cell viability after 24 hrs by MTT assay; type: cell-based; conditions: RAW264.7, 24 h
Salmonella typhimurium [28] = test: Antimicrobial activity against Salmonella enterica serovar Typhimurium ATCC 14028 infected in mouse RAW264.7 cells assessed as colocalization of organism with autophagosomes at 1 uM after 1 hr by immunofluorescence microscopic analysis relative to control; type: functional, Salmonella enterica subsp. enterica serovar Typhimurium; in short: as §2
Salmonella typhimurium [29] = test: Antimicrobial activity against Salmonella enterica serovar Typhimurium ATCC 14028 infected in BALB/c mouse assessed as increase of host survival days at 2.5 mg/kg, po administered after 24 hrs of post infection qd relative to control

Chain of RAC-alpha serine/threonine-protein kinase (Mus musculus) (P31750 whole entry): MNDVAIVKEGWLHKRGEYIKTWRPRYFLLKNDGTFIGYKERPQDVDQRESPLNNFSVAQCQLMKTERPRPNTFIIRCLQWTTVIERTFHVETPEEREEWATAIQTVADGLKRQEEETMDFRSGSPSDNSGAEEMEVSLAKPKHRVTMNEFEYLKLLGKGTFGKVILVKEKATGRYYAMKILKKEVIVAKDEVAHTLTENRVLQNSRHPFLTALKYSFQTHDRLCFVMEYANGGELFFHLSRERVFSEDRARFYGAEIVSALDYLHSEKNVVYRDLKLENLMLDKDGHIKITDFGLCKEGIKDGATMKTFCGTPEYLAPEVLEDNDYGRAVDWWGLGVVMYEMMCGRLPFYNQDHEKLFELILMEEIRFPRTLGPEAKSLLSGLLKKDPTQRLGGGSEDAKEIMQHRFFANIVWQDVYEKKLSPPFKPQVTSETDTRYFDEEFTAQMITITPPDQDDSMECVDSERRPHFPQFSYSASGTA

NCC(=O)Nc1ccc(-n2nc(C(F)(F)F)cc2-c2ccc3c(ccc4ccccc43)c2)cc1 [AR-12]
Activity (Salmonella typhimurium [1]): 25% | Activity (Salmonella typhimurium [2]): 82% | Activity (Salmonella typhimurium [3]): Active | Activity (Salmonella typhimurium [4]): 90% | IC50 (Salmonella typhimurium [5]): 0.2 µM | Activity (RAW264.7 [6]): Non-toxic | Activity (Salmonella typhimurium [7]): Active | Activity (Salmonella typhimurium [8]): Active | Activity (Salmonella typhimurium [9]): inactive | Activity (Salmonella typhimurium [10]): inactive | Activity (Salmonella typhimurium [11]): Active | Activity (Salmonella typhimurium [12]): Active | Activity (Salmonella typhimurium [13]): 83% | Activity (Salmonella typhimurium [14]): 43% | inhibition [15]: Dose-dependent effect | inhibition [16]: Dose-dependent effect | inhibition [17]: Active | Activity (Salmonella typhimurium [18]): Active | Activity (Salmonella typhimurium [19]): inactive | Activity (Salmonella typhimurium [20]): 99% | Activity (Salmonella typhimurium [21]): 96% | Activity (Salmonella typhimurium [22]): 98% | Activity (Salmonella typhimurium [23]): 90% | Activity (RAW264.7 [24]): Active | Activity (RAW264.7 [25]): Active | Activity (RAW264.7 [26]): Non-toxic | IC50 (RAW264.7 [27]): > 10 µM | Activity (Salmonella typhimurium [28]): 21.2% | Survival (Salmonella typhimurium [29]): 8.1 days
